Assay type in all cases: functional
Test [1] is described as follows: Growth inhibition of human DU145 cells measured after 48 hrs by sulforhodamine B assay. The following applies: DU-145, 48 h. In short, it runs like this: (§1)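 Cells were seeded in RPMI1640 with 5% fetal bovine serum and incubated 24 h before serial dilutions of sample were added. After 48 h exposure, cells were fixed with trichloroacetic acid and stained with sulforhodamine B, and optical density was read by plate reader.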

The nature of test [2]: Growth inhibition of human BxPC3 cells measured after 48 hrs by sulforhodamine B assay. The note with it: BXPC-3, 48 h. A digest of the protocol: as §1
Test [3] is described as follows: Growth inhibition of human SF268 cells measured after 48 hrs by sulforhodamine B assay. The note with it: SF-268, 48 h. In short, it runs like this: as §1
Test [4] in a line: Growth inhibition of human KM20L2 cells measured after 48 hrs by sulforhodamine B assay. The following applies: KM-20L2, 48 h. In short, it runs like this: as §1
In test [5] the test system is MCF7. Nature of the test: Growth inhibition of human MCF7 cells measured after 48 hrs by sulforhodamine B assay. The following applies: MCF7, 48 h. In short, it runs like this:
as §1

For test [6], the system named is P388. Nature of the test: Growth inhibition of mouse P388 cells measured after 48 hrs by sulforhodamine B assay. The note with it: P388, 48 h, read-out: ED50 (the source's name).
In test [7] the test system is NCI-H460. As to the kind of experiment: Growth inhibition of human NCI-H460 cells measured after 48 hrs by sulforhodamine B assay. The note with it: NCI-H460, 48 h. A digest of the protocol: as §1

In brackets after ≈: the same amount, converted by molar mass.

Consider `COc1cc(-c2c3c(nc4cc5c(cc24)OCO5)COC3=O)cc(OC)c1OC`, for which the 50% growth inhibitory concentration (GI50) came out at 2.4 µg/mL (≈ 6.07 µM) in test [1]; 4.1 µg/mL (≈ 10.4 µM) in test [2]; 2.4 µg/mL (≈ 6.07 µM) in test [3]; 2.1 µg/mL (≈ 5.31 µM) in test [4]; 3.4 µg/mL (≈ 8.6 µM) in test [5]; 2.8 µg/mL (≈ 7.08 µM) in test [7]. In addition, the EC50 in test [6] is 3.6 µg/mL (≈ 9.11 µM).
Take `COc1cc(C2C3=C(COC3=O)N(CCO)c3cc4c(cc32)OCO4)cc(OC)c1OC` (stereo not drawn): the GI50 in test [1] was determined as 1.3 µg/mL (≈ 2.94 µM); in test [2], 0.6 µg/mL (≈ 1.36 µM); in test [3], 0.41 µg/mL (≈ 0.929 µM); in test [4] it was 0.52 µg/mL (≈ 1.18 µM); in test [5], 0.37 µg/mL (≈ 0.838 µM); in test [7], 0.58 µg/mL (≈ 1.31 µM). In test [6], the EC50 came out at 2 µg/mL (≈ 4.53 µM).
Take `COc1cc(C2C3=C(COC3=O)N(C3CCCC3)c3cc4c(cc32)OCO4)cc(OC)c1O` (stereo not drawn): the 50% growth inhibitory concentration (GI50) was found to be 0.41 µg/mL (≈ 0.908 µM) in test [1]; 0.53 µg/mL (≈ 1.17 µM) in test [2]; 0.39 µg/mL (≈ 0.864 µM) in test [3]; 2.1 µg/mL (≈ 4.65 µM) in test [4]; 0.32 µg/mL (≈ 0.709 µM) in test [5]; 0.33 µg/mL (≈ 0.731 µM) in test [7].
Take `COc1cc(C2C3=C(COC3=O)Nc3cc(OC)c(OC)c(OC)c32)cc(Br)c1OC` (stereo not drawn): the 50% growth inhibitory concentration (GI50) in test [1] was 0.42 µg/mL (≈ 0.853 µM); in test [2], 0.56 µg/mL (≈ 1.14 µM); in test [3] it was 0.11 µg/mL (≈ 0.223 µM); in test [5], 0.12 µg/mL (≈ 0.244 µM); in test [7] it was 0.35 µg/mL (≈ 0.711 µM). The EC50 in test [6] was determined as 0.11 µg/mL (≈ 0.223 µM).
With `COc1cc(C2C3=C(COC3=O)N(CCN3CCOCC3)c3cc4c(cc32)OCO4)cc(OC)c1OC` (stereo not drawn), the GI50 in test [1] is 2 µg/mL (≈ 3.92 µM); in test [2] it was 3.5 µg/mL (≈ 6.86 µM); in test [3] it was 2.6 µg/mL (≈ 5.09 µM); in test [4], 2.5 µg/mL (≈ 4.9 µM); in test [5], 0.89 µg/mL (≈ 1.74 µM); in test [7], 3 µg/mL (≈ 5.88 µM). The EC50 in test [6] was 2.6 µg/mL (≈ 5.09 µM).
As to `COc1cc(C2C3=C(COC3=O)N(CCCn3ccnc3)c3cc4c(cc32)OCO4)cc(OC)c1OC` (stereo not drawn), the GI50 is 2.1 µg/mL (≈ 4.15 µM) in test [1]; 2.9 µg/mL (≈ 5.74 µM) in test [2]; 2.5 µg/mL (≈ 4.95 µM) in test [3]; 2.2 µg/mL (≈ 4.35 µM) in test [4]; 0.64 µg/mL (≈ 1.27 µM) in test [5]; 3 µg/mL (≈ 5.93 µM) in test [7]. Also, the EC50 in test [6] stood at 2 µg/mL (≈ 3.96 µM).
As for `COc1cc(C2C3=C(COC3=O)N(CCN3CCCCC3)c3cc4c(cc32)OCO4)cc(OC)c1OC` (stereo not drawn), the GI50 was more than 10 µg/mL in test [1]; 4.4 µg/mL (≈ 8.65 µM) in test [2]; more than 10 µg/mL in test [3]; more than 10 µg/mL in test [4]; more than 10 µg/mL in test [5]; more than 10 µg/mL in test [7]. For the same molecule, in test [6], the EC50 came out at 1.7 µg/mL (≈ 3.34 µM).
For the molecule `COc1cc(C2C3=C(COC3=O)N(C)c3cc4c(cc32)OCO4)cc(OC)c1OC` (stereo not drawn), the GI50 in test [1] amounted to 0.026 µg/mL (≈ 0.0632 µM); in test [2], 0.049 µg/mL (≈ 0.119 µM); in test [3] it was 0.029 µg/mL (≈ 0.0705 µM); in test [4], 0.032 µg/mL (≈ 0.0778 µM); in test [5], 0.034 µg/mL (≈ 0.0826 µM); in test [7] it was 0.032 µg/mL (≈ 0.0778 µM). For the same molecule, in test [6], the EC50 worked out at 0.027 µg/mL (≈ 0.0656 µM).
For the molecule `COc1cc(C2C3=C(COC3=O)Nc3cc4c(cc32)OCO4)cc(OC)c1O` (stereo not drawn), the GI50 was found to be 0.033 µg/mL (≈ 0.0861 µM) in test [1]; 0.028 µg/mL (≈ 0.073 µM) in test [2]; 0.026 µg/mL (≈ 0.0678 µM) in test [3]; 0.032 µg/mL (≈ 0.0835 µM) in test [4]; 0.025 µg/mL (≈ 0.0652 µM) in test [5]; 0.027 µg/mL (≈ 0.0704 µM) in test [7]. The EC50 in test [6] worked out at 0.028 µg/mL (≈ 0.073 µM).
For the molecule `COc1cc(C2C3=C(COC3=O)N(CCN(C)C)c3cc4c(cc32)OCO4)cc(OC)c1OC` (stereo not drawn), the concentration for 50% growth inhibition (GI50) in test [1] was found to be 2.5 µg/mL (≈ 5.34 µM); in test [2], 0.43 µg/mL (≈ 0.918 µM); in test [3] it was 0.46 µg/mL (≈ 0.982 µM); in test [4], 0.51 µg/mL (≈ 1.09 µM); in test [5], 0.29 µg/mL (≈ 0.619 µM); in test [7], 1 µg/mL (≈ 2.13 µM). For the same molecule, the EC50 in test [6] was determined as 0.18 µg/mL (≈ 0.384 µM).
`COc1cc(C2C3=C(COC3=O)N(CCc3ccc(F)cc3)c3cc4c(cc32)OCO4)cc(OC)c1O` (stereo not drawn): the concentration for 50% growth inhibition (GI50) was 0.38 µg/mL (≈ 0.752 µM) in test [1]; 1.4 µg/mL (≈ 2.77 µM) in test [2]; 0.48 µg/mL (≈ 0.95 µM) in test [3]; 0.34 µg/mL (≈ 0.673 µM) in test [5]; 0.36 µg/mL (≈ 0.712 µM) in test [7]. The EC50 in test [6] worked out at 0.21 µg/mL (≈ 0.415 µM).
Regarding `COc1cc(C2C3=C(COC3=O)N(Cc3ccc(F)cc3)c3cc4c(cc32)OCO4)cc(OC)c1OC` (stereo not drawn), the GI50 in test [1] is 0.047 µg/mL (≈ 0.093 µM); in test [2], 0.046 µg/mL (≈ 0.091 µM); in test [3], 0.03 µg/mL (≈ 0.0593 µM); in test [4], 0.033 µg/mL (≈ 0.0653 µM); in test [5] it was 0.037 µg/mL (≈ 0.0732 µM); in test [7], 0.031 µg/mL (≈ 0.0613 µM). Further, in test [6], the EC50 was 1.9 µg/mL (≈ 3.76 µM).
For `COc1cc(C2C3=C(COC3=O)N(Cc3ccco3)c3cc4c(cc32)OCO4)cc(OC)c1O` (stereo not drawn), the GI50 was found to be 0.39 µg/mL (≈ 0.842 µM) in test [1]; 1 µg/mL (≈ 2.16 µM) in test [2]; 0.061 µg/mL (≈ 0.132 µM) in test [3]; 0.054 µg/mL (≈ 0.117 µM) in test [5]; 0.24 µg/mL (≈ 0.518 µM) in test [7]. The EC50 in test [6] was determined as 0.89 µg/mL (≈ 1.92 µM).
As for `COc1cc(C2C3=C(COC3=O)N(C3CCCC3)c3cc4c(cc32)OCO4)cc(OC)c1OC` (stereo not drawn), the GI50 in test [1] came to 0.27 µg/mL (≈ 0.58 µM); in test [2] it was 0.083 µg/mL (≈ 0.178 µM); in test [3], 0.062 µg/mL (≈ 0.133 µM); in test [4] it was 0.12 µg/mL (≈ 0.258 µM); in test [5], 0.045 µg/mL (≈ 0.0967 µM); in test [7], 0.16 µg/mL (≈ 0.344 µM).

These data come from ChEMBL document CHEMBL3808349, “Antineoplastic Agents. 585. Isolation of Bridelia ferruginea Anticancer Podophyllotoxins and Synthesis of 4-Aza-podophyllotoxin Structural Modifications” (2016).
